Assay results published in ChEMBL document CHEMBL1687823, “PA-824 exhibits time-dependent activity in a murine model of tuberculosis” (Antimicrob Agents Chemother, 2011).

Legend:
[1] = test system: Mycobacterium tuberculosis; assay: fT>MIC for >= 1 log reduction in CFU count in Mycobacterium tuberculosis H37Rv in using simulated dose of at 100 mg assessed as time during compound concentration exceeds MIC of 0.06250 ug/ml assuming 5% unbound compound concentration by one compartment human pharmacokinetic model; assay type: functional
Summary of the method: (§1)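 A one-compartment PK model was fitted to human data to get median parameters. It simulated steady-state total and free concentrations for 100, 200 or 400 mg once daily, assuming 5, 7, 10 or 15% unbound drug. Free T>MIC was computed against MICs of 0.03125–0.25 µg/ml and compared with the mouse-derived T>MIC target for 1-log10 kill.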

[2] = test system: Mycobacterium tuberculosis; assay: fT>MIC for >= 1 log reduction in CFU count in Mycobacterium tuberculosis H37Rv in using simulated dose of at 200 mg assessed as time during compound concentration exceeds MIC of 0.03125 ug/ml assuming 10% unbound compound concentration by one compartment human pharmacokinetic model; assay type: functional; summary of the method: as §1
[3] = test system: Mycobacterium tuberculosis; assay: fT>MIC for >= 1 log reduction in CFU count in Mycobacterium tuberculosis H37Rv in using simulated dose of at 200 mg assessed as time during compound concentration exceeds MIC of 0.12500 ug/ml assuming 15% unbound compound concentration by one compartment human pharmacokinetic model; assay type: functional; summary of the method: as §1
[4] = test system: Mycobacterium tuberculosis; assay: Antitubercular activity against Mycobacterium tuberculosis H37Rv infected in po dosed BALB/c mouse assessed as reduction in log10 CFU count by single dose study; assay type: functional, organism-based
[5] = test system: Mycobacterium tuberculosis; assay: fT>MIC for >= 1 log reduction in CFU count in Mycobacterium tuberculosis H37Rv in using simulated dose of at 100 mg assessed as time during compound concentration exceeds MIC of 0.06250 ug/ml assuming 15% unbound compound concentration by one compartment human pharmacokinetic model; assay type: functional; summary of the method: as §1
[6] = test system: Mycobacterium tuberculosis; assay: Antitubercular activity against Mycobacterium tuberculosis H37Rv infected in BALB/c mouse assessed as reduction in log10 CFU count at 96 mg/kg, po bid; assay type: functional
Summary of the method: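 Female 6-week BALB/c mice were aerosol-infected with log-phase H37Rv, aiming to implant ~3.5 log10 CFU. Treatment began 14 days later: gavage of cyclodextrin-micelle suspension for 24 consecutive days, total 0–4,608 mg/kg split into 3–48 equal doses, 3 mice per group. Lungs harvested 4 days after last dose and plated on selective OADC-7H11. CFU transformed as log10(x+1).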

[7] = test system: Mycobacterium tuberculosis; assay: Antitubercular activity against Mycobacterium tuberculosis H37Rv infected in BALB/c mouse assessed as reduction in log10 CFU count at 96 mg/kg, po for 5 days relative to control; assay type: functional
Mus musculus = assay: Toxicity in BALB/c mouse assessed as adverse effect up to 1456 mg/kg, po administered as single dose; assay type: organism-based; set-up: route oral; details: in vivo
Summary of the method: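 Uninfected 6-week female BALB/c mice received single oral gavage doses of 3–1,458 mg/kg as a cyclodextrin-micelle suspension. Three mice per time point were bled by cardiac puncture under isoflurane at 0.5–120 h. Serum levels were measured by validated HPLC-UV (standards 0.20–50 µg/ml).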

[8] = test system: Mycobacterium tuberculosis; assay: fT>MIC for >= 1 log reduction in CFU count in Mycobacterium tuberculosis H37Rv in using simulated dose of at 200 mg assessed as time during compound concentration exceeds MIC of 0.06250 ug/ml assuming 5% unbound compound concentration by one compartment human pharmacokinetic model; assay type: functional; summary of the method: as §1
[9] = test system: Mycobacterium tuberculosis; assay: fT>MIC for >= 1 log reduction in CFU count in Mycobacterium tuberculosis H37Rv in using simulated dose of at 100 mg assessed as time during compound concentration exceeds MIC of 0.25000 ug/ml assuming 10% unbound compound concentration by one compartment human pharmacokinetic model; assay type: functional; summary of the method: as §1
[10] = test system: Mycobacterium tuberculosis; assay: fT>MIC for >= 1 log reduction in CFU count in Mycobacterium tuberculosis H37Rv in using simulated dose of at 200 mg assessed as time during compound concentration exceeds MIC of 0.12500 ug/ml assuming 5% unbound compound concentration by one compartment human pharmacokinetic model; assay type: functional; summary of the method: as §1
[11] = test system: Mycobacterium tuberculosis; assay: fT>MIC for >= 1 log reduction in CFU count in Mycobacterium tuberculosis H37Rv in using simulated dose of at 100 mg assessed as time during compound concentration exceeds MIC of 0.03125 ug/ml assuming 15% unbound compound concentration by one compartment human pharmacokinetic model; assay type: functional; summary of the method: as §1
[12] = test system: Mycobacterium tuberculosis; assay: fT>MIC for >= 1 log reduction in CFU count in Mycobacterium tuberculosis H37Rv in using simulated dose of at 400 mg assessed as time during compound concentration exceeds MIC of 0.12500 ug/ml assuming 15% unbound compound concentration by one compartment human pharmacokinetic model; assay type: functional
Summary of the method: (§2)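 Human steady-state simulation: one-compartment PK model fitted to patient data, chosen by AIC. Median PK parameters used to simulate total and free concentrations, assuming 5, 7, 10 or 15% unbound, for 100, 200 and 400 mg once daily. Free levels compared with MICs of 0.03125 to 0.25 µg/ml to give %T>MIC; T>MIC is the cumulative percentage of the dosing interval above MIC.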

[13] = test system: Mycobacterium tuberculosis; assay: fT>MIC for >= 1 log reduction in CFU count in Mycobacterium tuberculosis H37Rv in using simulated dose of at 200 mg assessed as time during compound concentration exceeds MIC of 0.25000 ug/ml assuming 5% unbound compound concentration by one compartment human pharmacokinetic model; assay type: functional; summary of the method: as §1
[14] = test system: Mycobacterium tuberculosis; assay: Antimicrobial activity against Mycobacterium tuberculosis H37Rv infected in single po dosed BALB/c mouse assessed as reduction in lung CFU count; assay type: functional
[15] = test system: Mycobacterium tuberculosis; assay: fT>MIC for >= 1 log reduction in CFU count in Mycobacterium tuberculosis H37Rv in using simulated dose of at 100 mg assessed as time during compound concentration exceeds MIC of 0.12500 ug/ml assuming 5% unbound compound concentration by one compartment human pharmacokinetic model; assay type: functional; summary of the method: as §1
[16] = test system: Mycobacterium tuberculosis; assay: fT>MIC for >= 1 log reduction in CFU count in Mycobacterium tuberculosis H37Rv in using simulated dose of at 200 mg assessed as time during compound concentration exceeds MIC of 0.25000 ug/ml assuming 10% unbound compound concentration by one compartment human pharmacokinetic model; assay type: functional; summary of the method: as §1
[17] = test system: Mycobacterium tuberculosis; assay: fT>MIC for >= 1 log reduction in CFU count in Mycobacterium tuberculosis H37Rv in using simulated dose of at 400 mg assessed as time during compound concentration exceeds MIC of 0.25000 ug/ml assuming 5% unbound compound concentration by one compartment human pharmacokinetic model; assay type: functional; summary of the method: as §2

## O=[N+]([O-])c1cn2c(n1)OC[C@@H](OCc1ccc(OC(F)(F)F)cc1)C2 [PRETOMANID]
[1]
  fT>MIC: 0%
[2]
  fT>MIC: 100%
[3]
  fT>MIC: 67%
[4]
  Activity: Dose-dependent effect
[5]
  fT>MIC: 67%
[6]
  log10cfu: 2.4
[7]
  log10cfu: 2
Mus musculus
  Activity: Non-toxic
[8]
  fT>MIC: 46%
[9]
  fT>MIC: 0%
[10]
  fT>MIC: 0%
[11]
  fT>MIC: 100%
[12]
  fT>MIC: 100%
[13]
  fT>MIC: 0%
[14]
  MBC: 100 mg/kg
[15]
  fT>MIC: 0%
[16]
  fT>MIC: 0%
[17]
  fT>MIC: 0%
